Test results from ChEMBL document CHEMBL1765072, “Inhibition of amyloidogenesis by nonsteroidal anti-inflammatory drugs and their hybrid nitrates” (J Med Chem, 2011).
Active and inactive are the calls of the source. No cut-off for these calls is given here.

What was measured:
RAW264.7 [1] = assay: Antiinflammatory activity against mouse RAW264.7 cells assessed as LPS-induced nitrate production at 100 uM treated 30 mins before LPS challenge measured after 24 hrs by Griess reagent method relative to control
N2a [2] = assay: Antiamyloidogenic activity in mouse N2A cells transfected with human APP Swedish mutant assessed as amyloid beta (1 to 42) level at 1 uM after 24 hrs by ELISA relative to control
RAW264.7 [3] = assay: Antiinflammatory activity against mouse RAW264.7 cells assessed as LPS-induced nitrate production at 10 uM treated 30 mins before LPS challenge measured after 24 hrs by Griess reagent method relative to control
[4] = Cytotoxicity against mouse RAW264.7 cells assessed as cell viability at 10 uM after 24 hrs by MTT assay relative to control; type: cell-based; conditions: read-out: Activity
Outline: (§1)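 RAW 264.7 cells given 0.5 mg/ml MTT in medium for 4 h, washed with PBS; formazan dissolved in DMSO, shaken 30 min, absorbance read at 570 nm against a 630 nm reference. Viability expressed relative to DMSO control.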

[5] = Cytotoxicity against mouse RAW264.7 cells assessed as cell viability at 100 uM after 24 hrs by MTT assay relative to control; type: cell-based; conditions: read-out: Activity
Outline: as §1

N2a [6] = assay: Antiamyloidogenic activity in mouse N2A cells transfected with human APP Swedish mutant assessed as amyloid beta (1 to 42) level at 100 uM after 24 hrs by ELISA relative to control
N2a [7] = assay: Antiamyloidogenic activity in mouse N2A cells transfected with human APP Swedish mutant assessed as increase of amyloid beta (1 to 42) level at 200 uM after 24 hrs by ELISA relative to control; type: functional
N2a [8] = assay: Antiamyloidogenic activity in mouse N2A cells transfected with human APP Swedish mutant assessed as increase of amyloid beta (1 to 42) level at 200 uM after 24 hrs by ELISA; type: functional, cell-based
N2a [9] = assay: Antiamyloidogenic activity in mouse N2A cells transfected with human APP Swedish mutant assessed as effect on amyloid beta (1 to 37) level at 200 uM after 24 hrs by ELISA; type: functional, cell-based
N2a [10] = assay: Antiamyloidogenic activity in mouse N2A cells transfected with human APP Swedish mutant assessed as increase of amyloid beta (1 to 42)/(1 to 40) ratio at 200 uM after 24 hrs by ELISA; type: functional, cell-based
N2a [11] = assay: Antiamyloidogenic activity in mouse N2A cells transfected with human APP Swedish mutant assessed as increase of amyloid beta (1 to 40) level at 200 uM after 24 hrs by ELISA; type: functional, cell-based
N2a [12] = assay: Antiamyloidogenic activity in mouse N2A cells transfected with human APP Swedish mutant assessed as effect on amyloid beta (1 to 38) level at 200 uM after 24 hrs by ELISA; type: functional, cell-based
[13] = Ratio of drug level in brain to plasma in C57BL/6 mouse at 10 mg/kg, ip after 120 mins; type: ADME, organism-based; set-up: dose 10 mg/kg, route intraperitoneal; conditions: read-out: BPR
Outline: (§2)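 Male C57BL/6 mice (25 g) dosed i.p. with 10 mg/kg in DMSO/H₂O 1:1, sacrificed at 30 or 120 min. Brain extracted by methanol homogenization and plasma by acetonitrile, then C18 LC-MS/MS with MRM m/z 361→200 in positive mode. Quantified against a 4–500 ng/mL standard curve; N=4, mean and s.e.m.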

[14] = Ratio of drug level in brain to plasma in C57BL/6 mouse at 10 mg/kg, ip after 30 mins; type: ADME, organism-based; set-up: dose 10 mg/kg, route intraperitoneal; conditions: read-out: BPR
Outline: as §2

N2a [15] = assay: Antiamyloidogenic activity in mouse N2A cells assessed as degradation of amyloid beta (1 to 40) level at 10 uM treated 24 hrs before amyloid beta (1 to 40) challenge measured after 8 hrs by MALDI/TOF analysis; type: functional, cell-based
Outline: (§3)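 Wild-type N2a cells in DMEM with 0.2 % FBS, drug-treated after PBS wash; conditioned media collected (18 h per methods, 24 h per text), NaN₃ added, centrifuged, then mixed with Aβ1–40 + Aβ1–42 and incubated 8 h at 37 °C. Cell-free media served as control. Aβ measured by 4G8/6E10 immunoprecipitation and MALDI-TOF, normalized to Aβ1–43 spike and to media control; mean and s.d.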

N2a [16] = assay: Antiamyloidogenic activity in mouse N2A cells assessed as reduction of amyloid beta (1 to 42)/(1 to 40) ratio at 10 uM treated 24 hrs before amyloid beta (1 to 42)/(1 to 40) challenge measured after 8 hrs by MALDI/TOF analysis; type: functional, cell-based
Outline: as §3

N2a [17] = assay: Antiamyloidogenic activity in mouse N2A cells assessed as degradation of amyloid beta (1 to 42) level at 10 uM treated 24 hrs before amyloid beta (1 to 42) challenge measured after 8 hrs by MALDI/TOF analysis; type: functional, cell-based
Outline: as §3

N2a [18] = assay: Antiamyloidogenic activity in mouse N2A cells assessed as reduction of amyloid beta (1 to 42)/(1 to 40) ratio at 1 uM treated 24 hrs before amyloid beta (1 to 42)/(1 to 40) challenge measured after 8 hrs by MALDI/TOF analysis; type: functional, cell-based
Outline: as §3

N2a [19] = assay: Antiamyloidogenic activity in mouse N2A cells transfected with human APP Swedish mutant assessed as increase of amyloid beta (1 to 42) level at 100 uM after 24 hrs by ELISA; type: functional, cell-based
N2a [20] = assay: Antiamyloidogenic activity in mouse N2A cells transfected with human APP Swedish mutant assessed as increase of amyloid beta (1 to 40) level at 100 uM after 24 hrs by ELISA; type: functional, cell-based
N2a [21] = assay: Antiamyloidogenic activity in mouse N2A cells transfected with human APP Swedish mutant assessed as increase of amyloid beta (1 to 42)/(1 to 40) ratio at 100 uM after 24 hrs by ELISA; type: functional, cell-based
N2a [22] = assay: Antiamyloidogenic activity in mouse N2A cells assessed as degradation of amyloid beta (1 to 40) level at 1 uM treated 24 hrs before amyloid beta (1 to 40) challenge measured after 8 hrs by MALDI/TOF analysis; type: functional, cell-based
Outline: as §3

N2a [23] = assay: Antiamyloidogenic activity in mouse N2A cells assessed as degradation of amyloid beta (1 to 42) level at 1 uM treated 24 hrs before amyloid beta (1 to 42) challenge measured after 8 hrs by MALDI/TOF analysis; type: functional, cell-based
Outline: as §3

With `COc1ccc2c(c1)c(CC(=O)O)c(C)n2C(=O)c1ccc(Cl)cc1` [INDOMETHACIN] the level, % of control at 100 µM (RAW264.7 [1]) was 39.8%, the level, % of control at 1 µM (N2a [2]) was 108% and the level, % of control at 10 µM (RAW264.7 [3]) was 70.9%. For the same compound, the viability at 24 h, 10 µM [4] was 98.7%, the viability at 24 h, 100 µM [5] was 92% and the level, % of control at 100 µM (N2a [6]) was 76.7%.
With `CC(C)OC(=O)C(C)(C)Oc1ccc(C(=O)c2ccc(Cl)cc2)cc1` [FENOFIBRATE] the “fold change (FC)” value (N2a [7]) was 3, the Activity (N2a [8]) was “Active” and the Activity (N2a [9]) was “Active”. For the same compound, the Activity (N2a [10]) was “Active”, the Activity (N2a [11]) was “Active” and the Activity (N2a [12]) was “Active”.
Compound `CC(C(=O)NCCCCO[N+](=O)[O-])c1ccc(-c2ccccc2)c(F)c1` (stereo not drawn) has a Kp at 2 h [13] of 13 and a Kp at 0.5 h [14] of 37.
In the case of `CSc1ccc(/C=C2/C=C(CC(=O)O)c3cc(F)ccc32)cc1`, the level, % of control at 1 µM (N2a [2]) is reported as 80.8%, the level, % of control at 10 µM (RAW264.7 [3]) is reported as 47.5% and the viability at 24 h, 10 µM [4] is reported as 100%. The Activity (N2a [15]) was “Active”, the Activity (N2a [16]) was “Active” and the Activity (N2a [17]) was “Active”.
For `CC(C(=O)OCCCCO[N+](=O)[O-])c1ccc(-c2ccccc2)c(F)c1` (stereo not drawn), the level, % of control at 100 µM (RAW264.7 [1]) was 49.8%, the Activity (N2a [18]) was “Active” and the Activity (N2a [19]) was “Active”. The Activity (N2a [20]) was “Active”, the Activity (N2a [21]) was “Active” and the Activity (N2a [22]) was “Active”. The viability at 24 h, 100 µM [5] was 108% and the Activity (N2a [23]) was “Active”.
